Inhibition data for 89 molecules are collected here from PubChem BioAssay AID651560 (Sanford-Burnham Center for Chemical Genomics, 2012).

The structures appear in SMILES notation. Out of some 360,000 compounds screened, about 820 (0.23%) were called active.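 Rule for the calls: active = compounds that cut the enzyme signal by at least half of the control window in the single-dose screen; inactive = the rest.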 The entries come from a sample that favours actives as a whole.

Low molecular weight phosphotyrosine protein phosphatase (Homo sapiens), sequence (P24666 whole entry, looked up): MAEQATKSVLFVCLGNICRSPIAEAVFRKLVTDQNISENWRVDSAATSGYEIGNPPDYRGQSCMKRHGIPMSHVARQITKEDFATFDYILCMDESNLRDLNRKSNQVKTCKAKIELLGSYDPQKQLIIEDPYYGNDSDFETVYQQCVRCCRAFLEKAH

The assay addresses Low molecular weight phosphotyrosine protein phosphatase (Homo sapiens) (UniProt P24666). Description: LMPTP phosphatase inhibitors, primary screen, biochemical, fluorescence intensity, uHTS (AID 651560).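 Note: plate controls were DMSO wells with enzyme plus substrate for no effect and substrate without enzyme for full effect.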 The note with it: recombinant LMPTP-A, OMFP fluorogenic substrate, at 20 µM, stronger effect = higher value. Put shortly:
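Test system: LMPTP-A phosphatase enzyme; input: 0.625 nM LMPTP-A final; reagent: OMFP substrate, 400 µM final; compound dosing: 20 µM single dose, 3% DMSO; incubation: 50 min dark incubation at room temperature; measured by: endpoint fluorescence intensity from OMFP dephosphorylation; measure: % inhibition relative to no-enzyme and uninhibited control wells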
`CC(CO)NCC12CC3CC(CC(C3)C1)C2` (centres undefined): the inhibition was -1.02% (inactive). Under `Cc1cccc(OCC(O)CN2CCN(CCN3C(=O)c4cccc5cccc(c45)C3=O)CC2)c1C` (centres undefined) stands 8.73% (inactive); under `CCCN1C(=O)C(NS(=O)(=O)c2ccc(N)cc2)(C(F)(F)F)C(C(=O)OC)=C1C` (centres undefined), -1.38% (inactive); under `COc1cccc(CNC(=O)C(=O)NCCC2CCCCN2S(=O)(=O)c2ccc(C)cc2)c1` (centres undefined), 0.141% (inactive). As to `CCOc1ccc(-c2nc(N)ncc2-c2ccccc2OC)c(O)c1`, the inhibition is 53.5% (active).

For `CCOC(=O)Cc1cc(=O)[nH]c(/N=C(\N)Nc2ccc(OC)cc2)n1`, the inhibition was -0.31% (inactive). Under `CCCCN(C(=O)C1CCC1)c1c(N)n(Cc2ccccc2)c(=O)[nH]c1=O` stands -1.05% (inactive); under `COc1cc([N+](=O)[O-])ccc1NC(=S)N1CCN(c2ccccn2)CC1`, 0.0311% (inactive). The same measure for `COc1cccc(C(O)c2nc(-c3ccc(C)c(C)c3)cs2)c1` (centres undefined): 3.13% (inactive). Turning to `Nc1nc(C23CC4CC(CC(C4)C2)C3)cs1`, the inhibition is -0.25% (inactive). The same measure for `CCCc1c(C)nc2scc(-c3ccc(Cl)cc3)n2c1=O`: -0.6% (inactive); for `CCOC(=O)C1CCN(C(=O)c2ccc3c(=O)n4nc(Nc5ccccc5CC)sc4nc3c2)CC1`: 1.95% (inactive); for `Cc1ccc(Cc2c(-c3ccc(Cl)cc3)nc3c4ccccc4ccn23)cc1`: 6.26% (inactive). Regarding `CCn1ccnc1CNC(=O)CC1C(=O)NCCN1CCCc1ccccc1` (centres undefined), the inhibition is -2.22% (inactive). The same measure for `COc1ccc2[nH]c(=O)c(-c3noc(-c4ccc(F)cc4)n3)cc2c1`: 48.8% (active). The same measure for `CC1CCCC(C)N1C(=O)COC(=O)c1ccccc1C(=O)c1ccccc1` (centres undefined): -1.53% (inactive); for `O=C(COc1ccc([N+](=O)[O-])cc1)Nc1cccc(C(=O)Nc2ccccc2C(=O)O)c1`: 0.459% (inactive). As for `C[C@H](CO)N1C[C@H](C)[C@@H](CN(C)S(=O)(=O)c2ccc(Oc3ccccc3)cc2)OCc2cn(nn2)CCCC1=O`, the inhibition was -0.314% (inactive). Under `CCC(C)Cn1c(O)cc2nn(-c3nc4ccccc4s3)c(=O)c-2c1C` (centres undefined) stands 52.5% (active); under `C=CCn1c(=O)c(C(=O)NCc2ccc3c(c2)OCO3)c(O)c2ccccc21`, 2.01% (inactive); under `O=C(O)COCC(=O)NCc1csc2ccc(Cl)cc12`, -1.97% (inactive). For the molecule `CC(=O)c1ccccc1NC(=O)CC1(CC(=O)O)CCCCC1`, the inhibition was -1.06% (inactive). The same measure for `C[C@@H]1CN([C@@H](C)CO)C(=O)CCCn2nncc2CO[C@@H]1CN(C)S(=O)(=O)c1ccc(-c2ccccc2)cc1`: -1.91% (inactive); for `COC(=O)c1ccc(C23CC4(C2)[C@H](CN(Cc2cccnc2)[C@@H]4c2ccccc2)C3c2ccc(Cl)nc2)cc1` (some centres undefined): 8.71% (inactive); for `O=c1cc(N2CCCCC2)c(-c2ccccc2)nn1Cc1cccc(F)c1`: -0.671% (inactive). For the molecule `COc1ccccc1N(CC(=O)NC1CCCC1)C(=O)C1(C)CC(=O)N=C2C=CC(C)=CN21` (centres undefined), the inhibition is -0.3% (inactive).

Consider `Fc1ccccc1OCCSc1nc2ccccc2o1`, for which the inhibition is 1.37% (inactive). Under `O=C(COC(=O)C1CC2CCCC(C1)C2=O)NC(=O)c1ccccc1` (centres undefined) stands -0.507% (inactive); under `Cc1cc(N2C(=O)C(O)=C(C(=O)c3ccc(C)o3)C2c2ccc(OCc3ccccc3)cc2)no1` (centres undefined), 52.5% (active). Under `Cn1c(CN2CCOCC2)nc2cc(NC(=O)c3ccc(Cl)cc3)ccc21` stands -0.278% (inactive); under `COc1ccc2c(C)c(CCC(=O)NC3CC3)c(=O)oc2c1C`, -1.16% (inactive). Regarding `Nc1ccc(Cl)c(S(=O)(=O)Nc2ccccc2Cl)c1`, the inhibition is -0.587% (inactive). The same measure for `c1ccc(-c2cc(N3CCCCC3)c3ccccc3n2)cc1`: 67.2% (active). Under `O=c1c(Cl)c(NCc2ccc(F)cc2Cl)cnn1C12CC3CC(CC(C3)C1)C2` stands 1.08% (inactive); under `COc1ccc(-c2oc3ncn(Cc4ccco4)c(=N)c3c2-c2ccc(OC)cc2)cc1`, 3.1% (inactive); under `FC(F)(F)c1cccc(-c2nc(COc3ccc(Cl)cc3Cl)no2)c1`, 2.97% (inactive). The same measure for `O=c1ccc2cc(S(=O)(=O)N3CCN(c4ccccc4)CC3)ccc2o1`: -2.32% (inactive); for `Cc1cccc(NC(=S)N(CCN(C)C)C(C)c2ccco2)c1` (centres undefined): -1.32% (inactive). Regarding `CCOc1cccc(OCCCOc2cccc3cccnc23)c1`, the inhibition is 3.69% (inactive). Take `O=C(CCN1C(=O)c2ccncc2C1=O)Nc1ccc2c(c1)OCCO2`: the inhibition is 0.479% (inactive). The same measure for `COc1ccccc1C(CNC(=O)c1cccc(NS(=O)(=O)c2ccc(Br)cc2)c1)N(C)C` (centres undefined): -1.5% (inactive); for `Cc1ccccc1OCC(=O)NNC(=O)c1ccc(-n2cncn2)c([N+](=O)[O-])c1`: -1.02% (inactive); for `Cn1c2ccccc2c(=O)c2c(=O)n(Cc3ccco3)c(COc3ccccc3)nc21`: 69% (active). Under `Cc1ccc(O/C=C2\OC(=O)c3ccccc32)cc1` stands -1.45% (inactive); under `Cc1c(CCC(=O)O)c(=O)oc2c(C)c(OCc3ccccc3Cl)ccc12`, 86.6% (active); under `COc1ccc(NC(=O)CN2C(=O)CSC2=O)cc1`, -1.92% (inactive).

With `Cc1cc(-c2nc(C)c(-c3nnc(SCC(=O)Nc4ccccc4)n3C)s2)no1`, the inhibition was -0.511% (inactive). Under `CC(=O)Nc1ccc(CNc2nc(NCCN(C)C)nc3cc(-c4ccccc4)sc23)cc1` stands 1.9% (inactive); under `CNc1cnc(-c2cc(OC)c(OC)c(OC)c2)cn1`, 0.718% (inactive); under `CCOCCCNS(=O)(=O)Cc1ccccc1`, -0.147% (inactive). Take `CCOC1=C2CN(S(=O)(=O)c3ccc(C)cc3)[C@H](c3cccs3)C[C@H]2[C@H]2C(=O)N(c3ccccc3)C(=O)[C@H]2C1`: the inhibition was 0.231% (inactive). The same measure for `CC(NC(=S)NNS(=O)(=O)c1ccc(C(C)(C)C)cc1)c1ccccc1` (centres undefined): 2.08% (inactive); for `N#Cc1ccc(OCC(=O)NC(=O)NC2CCS(=O)(=O)C2)cc1` (centres undefined): -1.41% (inactive); for `O=C(Nc1ccncc1)c1cc(-c2ccccn2)nc2ccc(Br)cc12`: 51.5% (active). The same measure for `Cc1cccc(NC(=O)CSc2nnc(CCCCCNC(=O)OC(C)(C)C)o2)c1C`: -0.643% (inactive).

`O=C1NC(O)CCN1C1CC(O)C(CO)O1` (centres undefined): the inhibition was -0.47% (inactive). The same measure for `O=C(Nc1cc2c3c(c1)C1CCCC1CN3CC1CCCC21)c1ccc([N+](=O)[O-])cc1` (centres undefined): 2.81% (inactive). The same measure for `CN(C(=O)COC(=O)c1cc(-c2ccco2)nc2ccccc12)C1CCS(=O)(=O)C1` (centres undefined): 66.6% (active); for `CCN(CC)Cc1nc2sc(C)c(C)c2c(=O)[nH]1`: -1.11% (inactive); for `O=C(O)c1ccccc1OCc1ccccc1Cl`: -0.307% (inactive).

As for `O=S(=O)(NN=C1CCCCCCC1)c1ccc(Br)cc1`, the inhibition is 0.285% (inactive). Under `COc1ccc(C(O)c2nc(-c3ccc4c(c3)OCO4)cs2)cc1` (centres undefined) stands 0.808% (inactive). The same measure for `O=C(NCc1ccc2c(c1)OCO2)c1sccc1Br`: -0.435% (inactive); for `COc1cc(NC(=S)N2CCCC(C)C2)c(OC)cc1Cl` (centres undefined): 0.265% (inactive); for `COc1ccc(CC(NC(C)=O)C(=O)NC2CCN(C(=O)c3ccc(Cl)cc3)CC2)cc1` (centres undefined): 0.435% (inactive). Under `CCN1C(=O)C(=O)N(CC(=O)Nc2cc(C)ccc2C)C1=O` stands -0.207% (inactive).

Regarding `CCN(c1ccc2c(c1)OCO2)S(=O)(=O)c1cc(Br)cc2c1N(C(=O)C1CC1)CC2`, the inhibition was 3.91% (inactive). Under `CCOCCCNc1nc(-c2ccccc2)nc2ccccc12` stands 57.8% (active). The same measure for `O=C(Nc1cccc(Cl)c1)C1CCCN(c2cnccn2)C1` (centres undefined): -0.511% (inactive); for `CCCOc1ccc(C2C(C(=O)c3ccc(C)o3)=C(O)C(=O)N2CCCn2ccnc2)cc1` (centres undefined): 20.9% (inactive). In the case of `NNC(=O)c1cccc(COCC(F)(F)C(F)F)c1`, the inhibition was -2.64% (inactive).

As to `COCCNc1nc(-c2ccccc2)nc2c1oc1ccccc12`, the inhibition is 2% (inactive). The same measure for `O=C(CC(=O)N/N=C\c1cccc(Cl)c1Cl)NCc1ccccc1`: -1.17% (inactive). Consider `CCN(c1ccccc1)S(=O)(=O)c1cc2c(cc1C)n(C)c(=O)c(=O)n2C`, for which the inhibition is 0.0122% (inactive).

Turning to `CCN1CCN(C(=O)c2cc3cc4ccc(OC)cc4nc3s2)CC1`, the inhibition is 0.833% (inactive). The same measure for `O=C(Cn1c(=O)n(Cc2ccco2)c(=O)c2ccccc21)NCC1CCCO1` (centres undefined): -0.056% (inactive); for `CSCCC(NC(=O)c1ccco1)C(=O)NCCc1ccc(F)cc1` (centres undefined): -1.2% (inactive).

In the case of `C[C@]12CC[C@H](O)CC1=CCC1C2CC[C@@]2(C)C1CC[C@@H]2NC(=O)CCC(=O)O` (some centres undefined), the inhibition was -0.874% (inactive). Under `CCOC(=O)Cn1c2c(c(-c3ccccc3OC)cc1=O)CCCC2` stands 2.39% (inactive); under `Cn1c(=O)cc(OCC(=O)N2CCN(c3ccccc3F)CC2)c2ccccc21`, -0.233% (inactive). Under `O=C1COc2c1ccc(O)c2O` stands 2.2% (inactive); under `CCN(CC)CCNC(=O)c1sc2ncn(CC(=O)Nc3ccc(C)c(Cl)c3)c(=O)c2c1C`, -0.286% (inactive). Under `O=S(=O)(c1ccc(Cl)cc1)N1CCCN(c2ccc(C(F)(F)F)cn2)CC1` stands 2.43% (inactive). `CS(=O)(=O)c1ccc(C(=O)NNC(=O)c2cccs2)cc1`: the inhibition is -1.18% (inactive).

As for `COc1ccc2c(c1)c(=Cc1ccc(N(C)C)cc1)c1cc(-c3ccccc3)[n+](C)n12`, the inhibition was 96.2% (active). The same measure for `COc1ccc(CC(=O)Nc2sc(Cc3ccccc3)c(C)c2C(N)=O)cc1`: 0.191% (inactive). Under `CCN1/C(=C\c2ccc3ccccc3[n+]2CC)Sc2cc(C)ccc21` stands 63.9% (active); under `COc1ccc(NC(=O)Nc2ccc3c(c2)C(=O)N([C@H](C)CO)C[C@H](C)[C@@H](CN(C)C(=O)Nc2ccc4c(c2)OCO4)O3)cc1`, 0.628% (inactive); under `N#CCSc1nn(-c2ccc(F)cc2)c(=S)s1`, -0.858% (inactive).

By inhibition is commonly meant the drop in the measured response relative to a control, in per cent.
